The values that follow come from ChEMBL document CHEMBL1141616, “Structure-activity relationships in the inhibition of monoamine oxidase B by 1-methyl-3-phenylpyrroles” (Bioorg Med Chem, 2008).

Usually Ki stands for the equilibrium dissociation constant of an inhibitor or competing ligand from its target. Lower therefore signals a stronger hold on the target.

The species entered for one test is Bos taurus. Nature of the test: Inhibition of beef liver mitochondrial MAOB at 200 uM.
Test [1] can be described thus: Inhibition of baboon liver mitochondrial MAOB. More on the design: species or system Papio hamadryas.
Another test is filed under the species Papio hamadryas. Nature of the test: Inhibition of baboon liver mitochondrial MAOB at 5.20 uM. Put shortly:
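Time-dependence test: baboon liver mitochondria (0.3 mg protein/mL) were preincubated with inhibitor at 5.20 µM in 100 mM sodium phosphate, pH 7.4, for 0, 15, 30 and 60 min at 37 °C. This was then diluted to 0.15 mg protein/mL with 90 µM MMTP, giving a final inhibitor concentration of 2.60 µM. Incubated 15 min at 37 °C, stopped with perchloric acid, and MMDP⁺ was measured.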

Active and inactive are the calls of the source. The rule behind the calls is not given here.

As for `COc1cccc(-c2ccn(C)c2)c1`, the outcome in the test listed under Bos taurus was inactive. Also, the affinity in test [1] corresponds to a Ki of 41.7 µM.

Turning to `Cn1ccc(-c2ccccc2)c1`, in the test listed under Bos taurus, the outcome was inactive. In test [1], the affinity corresponds to a Ki of 118 µM.

In the case of `Cn1ccc(-c2ccc(Cl)cc2)c1`, the outcome in the test listed under Bos taurus was inactive. In test [1], this molecule showed a Ki of 18.4 µM.

On to `Cc1ccc(-c2ccn(C)c2)cc1`, for which the outcome in the test listed under Bos taurus was inactive. The Ki in test [1] is 22.5 µM.

For `Cc1cccc(-c2ccn(C)c2)c1`, in the test listed under Bos taurus, the outcome was inactive. Further, the Ki in test [1] was determined as 56 µM.

Turning to `Cn1ccc(-c2cccc(C(F)(F)F)c2)c1`, the outcome in the test listed under Bos taurus was inactive. The molecule also gave a Ki in test [1] of 6.55 µM.

Regarding `COc1ccc(-c2ccn(C)c2)cc1`, the outcome in the test listed under Bos taurus was inactive. Further, the inhibition constant (Ki) in test [1] worked out at 36.5 µM.

As for `Cn1ccc(-c2ccc(Br)cc2)c1`, the result in the test listed under Bos taurus was inactive. Further, affinity in test [1] was put at a Ki of 6.65 µM.

`Cn1ccc(-c2ccc(C(F)(F)F)cc2)c1`: in the test listed under Bos taurus, the result was inactive. The same molecule yielded a Ki in test [1] of 1.3 µM. The outcome in the test listed under Papio hamadryas was Active.

In the case of `Cn1ccc(-c2ccc(F)cc2)c1`, the result in the test filed under Bos taurus was inactive. Also, the affinity in test [1], expressed as Ki, was 31 µM.

As for `Cn1ccc(-c2cccc(Cl)c2)c1`, the result in the test listed under Bos taurus was inactive. The molecule also registered a Ki in test [1] of 20.9 µM.

For `Cn1ccc(-c2cccc(Br)c2)c1`, the result in the test filed under Bos taurus was inactive. Also, in test [1], affinity was put at a Ki of 14.3 µM.

On to `Cn1ccc(-c2cccc(F)c2)c1`, for which, in the test filed under Bos taurus, the outcome was inactive. In test [1], the affinity corresponds to a Ki of 38.9 µM.
